Assay results: PMC9575405 (ACS infectious diseases, 2021)

Tests used:
[1] = tested on: S. aureus ATCC 13709 (Smith); test: Mouse abscess infection model; type: in vivo; settings: after 26 h; orally at 20 mg/kg
Method in brief: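 Female CD-1 mice were infected s.c. in the right flank under anaesthesia with 0.25 mL inoculum (OD625 0.1 saline suspension from plate culture; target 1.0×10^6, actual 1.4×10^6 CFU/mouse) mixed with […] beads. From 2 h post-infection, test compounds were injected into the abscess (100 uL), repeated 12 h later; positive control was oral. Five per group; T=0 group sampled. Abscess CFU at 26 h; mean and SD.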

S. aureus Smith = test: Mouse septicemia model; type: in vivo; settings: 10 mg/kg i.v., five mice
Method in brief: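 CD-1 female mice (18–20 g), acclimated 5 days, were infected i.p. with 0.5 ml of S. aureus (overnight liquid culture diluted 1:10, grown 5 h shaking) diluted in 5% hog gastric mucin, pH 7.4, to give ≥90% mortality within 48 h (1.6 × 10^6 CFU). Single slow i.v. bolus at 10 mL/kg 1 h post-infection. Five mice per treatment group; ten vehicle-dosed infection controls. Read-out: survival.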

Row | Compound | increase in CFUs [1] [log10] | survival (S. aureus Smith)
1 | CC(=O)NC[C@H]1CN(c2ccc(N3CCOCC3)c(F)c2)C(=O)O1 [linezolid] | 1 | –
2 | CN[C@H](CC(C)C)C(=O)N[C@H]1C(=O)N[C@@H](CC(N)=O)C(=O)N[C@H]2C(=O)N[C@H]3C(=O)N[C@H](C(=O)N[C@H](C(=O)O)c4cc(O)cc(O)c4-c4cc3ccc4O)[C@H](O)c3ccc(c(Cl)c3)Oc3cc2cc(c3O[C@@H]2O[C@H](CO)[C@@H](O)[C@H](O)[C@H]2O[C@H]2C[C@](C)(N)[C@H](O)[C@H](C)O2)Oc2ccc(cc2Cl)[C@H]1O [vancomycin] | – | all five mice
